Measured values from ChEMBL document CHEMBL2086325, “Suppression of autoimmune arthritis by Celastrus-derived Celastrol through modulation of pro-inflammatory chemokines” (Bioorg Med Chem, 2012).
The source made the active and inactive calls. No cut-off for these calls is given here.

Experiments:
Rattus norvegicus [1] = test: Toxicity in Lewis rat adjuvant-induced arthritis model serum assessed as increase in MCP1 production at 200 ug, ip starting from arthritis onset and continued uninterrupted until study end by cytokine multiplex assay; assay type: organism-based; settings: in vivo
In short: (§1)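 Arthritic Lewis rats (Mtb 1.5 mg s.c. in mineral oil) were given 200 μg/rat i.p. daily from onset until the day before harvest; controls received DMSO/PBS vehicle. On d 18, blood was taken by cardiac puncture after euthanasia and serum stored at −80 °C. Serum pooled from 4 rats was assayed in triplicate by multiplex.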

Rattus norvegicus [2] = organism: Rattus norvegicus; test: Antiarthritic effect in sonicated Mtb-stimulated spleen adherent cells isolated from Lewis rat adjuvant-induced arthritis model assessed as reduction in MIP-1alpha production pre-incubated with compound for 30 mins before stimulation with sonicated-Mtb for 48 hrs by multiplex assay; assay type: functional, tissue-based
Rattus norvegicus [3] = test: (§2) Antiarthritic effect in Lewis rat adjuvant-induced arthritis model lymph node cells restimulated with sonicated Mtb post isolation assessed as reduction in MIP-1alpha production at 200 ug, ip starting from arthritis onset and continued uninterrupted until study end by cytokine multiplex assay; assay type: functional, organism-based
In short: (§3)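 Male Lewis rats were immunized s.c. with heat-killed Mtb H37Ra (1.5 mg/rat) in mineral oil. From arthritis onset they received 200 μg/rat i.p. daily (DMSO stock diluted in PBS); controls got 1.2% DMSO in PBS. On d 18, draining lymph node or synovial-infiltrating cells were cultured at 1.5 × 10^6/well in 2% FBS medium ± sonicated Mtb (10 μg/ml) for 24 h. Supernatants were analysed by multiplex.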

Rattus norvegicus [4] = organism: Rattus norvegicus; test: Increase in CCR1 expression in sonicated Mtb-stimulated spleen adherent cells isolated from Lewis rat adjuvant-induced arthritis model pre-incubated with compound before stimulation with sonicated Mtb for 24 hrs by qPCR; assay type: functional, tissue-based
In short: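 Spleen adherent cells (1.5–2.0 × 10^6 cells/well) came from an untreated arthritic Lewis rat. They were restimulated 24 h with sonicated Mtb (10 μg/ml) with or without compound at 0.1 and 0.3 μM. CCR1 mRNA was measured by qPCR, normalized to HPRT and expressed as relative message.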

Rattus norvegicus [5] = test: Antiarthritic effect in Lewis rat adjuvant-induced arthritis model spleen adherent cells restimulated with sonicated Mtb post isolation assessed as reduction in CXCR1 expression at 200 ug, ip starting from arthritis onset and continued uninterrupted until study end by qPCR analysis; assay type: functional, organism-based
In short: (§4)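 From onset of Mtb-induced arthritis, rats received 200 μg/rat i.p. daily or vehicle. Spleen adherent cells harvested on d 18 (1.5–2.0 × 10^6 cells/well) were cultured in medium or with sonicated Mtb (10 μg/ml) for 24 h. Receptor mRNA was quantified by qPCR after TRIzol RNA isolation and cDNA synthesis, normalized to HGPRT and reported as relative message.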

Rattus norvegicus [6] = test: as §2, with “synovial infiltrating” for “lymph node”; assay type: functional, organism-based; in short: as §3
Rattus norvegicus [7] = organism: Rattus norvegicus; test: Increase in CCR1 protein surface expression in sonicated Mtb-stimulated spleen adherent cells isolated from Lewis rat adjuvant-induced arthritis model pre-incubated with 0.1 to 0.3 uM compound before stimulation with sonicated Mtb for 24 hrs by flow cytometry; assay type: functional, tissue-based
In short: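 Spleen adherent cells from arthritic rats were stimulated 24 h with sonicated Mtb in vitro, with or without compound. Cells were detached with TrypLE for 10 min, washed, and surface-stained 30 min with anti-CD11b/c PerCP-eFluor 710 and cross-reactive anti-human CCR1 Alexa Fluor 647. Cells were fixed in 1% formaldehyde and analysed by flow cytometry, with IgG2a/IgG2b isotype controls.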

Rattus norvegicus [8] = test: (§5) Antiarthritic effect in Lewis rat adjuvant-induced arthritis model synovial infiltrating cells restimulated with sonicated Mtb post isolation assessed as reduction in RANTES production at 200 ug, ip starting from arthritis onset and continued uninterrupted until study end by cytokine multiplex assay; assay type: functional, organism-based; in short: as §3
Rattus norvegicus [9] = test: Antiarthritic effect in Lewis rat adjuvant-induced arthritis model spleen adherent cells restimulated with sonicated Mtb post isolation assessed as reduction in GRO/KC production at 200 ug, ip starting from arthritis onset and continued uninterrupted until study end by cytokine multiplex assay; assay type: functional, organism-based
In short: (§6)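 Mtb-immunized male Lewis rats were dosed 200 μg/rat i.p. daily from arthritis onset (vehicle: 1.2% DMSO/PBS). Spleen adherent cells were prepared on d 18, plated at 1.5 × 10^6/well in 2% FBS medium and restimulated with sonicated Mtb (10 μg/ml) for 24 h. Supernatant chemokines and cytokines were measured by Luminex multiplex. Mean ± SD of triplicates from 4–5 rats.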

Rattus norvegicus [10] = organism: Rattus norvegicus; test: Antiarthritic effect in sonicated Mtb-stimulated spleen adherent cells isolated from Lewis rat adjuvant-induced arthritis model assessed as reduction in GRO/KC production pre-incubated with compound for 30 mins before stimulation with sonicated-Mtb for 48 hrs by multiplex assay; assay type: functional, tissue-based
Rattus norvegicus [11] = test: Antiarthritic effect in Lewis rat adjuvant-induced arthritis model spleen adherent cells restimulated with sonicated Mtb post isolation assessed as reduction in CCR6 expression at 200 ug, ip starting from arthritis onset and continued uninterrupted until study end by qPCR; assay type: functional, organism-based; in short: as §4
Rattus norvegicus [12] = test: Antiarthritic effect in Lewis rat adjuvant-induced arthritis model spleen adherent cells restimulated with sonicated Mtb post isolation assessed as reduction in IL-1beta production at 200 ug, ip starting from arthritis onset and continued uninterrupted until study end by cytokine multiplex assay; assay type: functional, organism-based; in short: as §6
Rattus norvegicus [13] = test: Antiarthritic effect in Lewis rat adjuvant-induced arthritis model spleen adherent cells restimulated with sonicated Mtb post isolation assessed as reduction in MCP1 production at 200 ug, ip starting from arthritis onset and continued uninterrupted until study end by cytokine multiplex assay; assay type: functional, organism-based; in short: as §6
Rattus norvegicus [14] = test: Antiarthritic effect in Lewis rat adjuvant-induced arthritis model spleen adherent cells restimulated with sonicated Mtb post isolation assessed as reduction in CCR5 expression at 200 ug, ip starting from arthritis onset and continued uninterrupted until study end by qPCR; assay type: functional, organism-based; in short: as §4
Rattus norvegicus [15] = organism: Rattus norvegicus; test: Antiarthritic effect in IL-1beta-stimulatedspleen adherent cells isolated from Lewis rat adjuvant-induced arthritis model assessed as reduction in MIP-1alpha production pre-incubated with compound for 30 mins before stimulation with IL-1beta for 48 hrs by multiplex assay; assay type: functional, tissue-based; settings: Spleen
Rattus norvegicus [16] = test: Antiarthritic effect in Lewis rat adjuvant-induced arthritis model lymph node cells restimulated with sonicated Mtb post isolation assessed as reduction in IL-1beta production at 200 ug, ip starting from arthritis onset and continued uninterrupted until study end by cytokine multiplex assay; assay type: functional, organism-based; in short: as §3
Rattus norvegicus [17] = test: Antiarthritic effect in Lewis rat adjuvant-induced arthritis model spleen adherent cells restimulated with sonicated Mtb post isolation assessed as reduction in CXCR4 expression at 200 ug, ip starting from arthritis onset and continued uninterrupted until study end by qPCR; assay type: functional, organism-based; in short: as §4
Rattus norvegicus [18] = test: as §5, with “IL-1beta” for “RANTES”; assay type: functional, organism-based; in short: as §3
Rattus norvegicus [19] = test: Antiarthritic effect in Lewis rat adjuvant-induced arthritis model serum assessed as reduction in IL-1beta production at 200 ug, ip starting from arthritis onset and continued uninterrupted until study end by cytokine multiplex assay; assay type: functional, organism-based; in short: as §1
Rattus norvegicus [20] = test: Antiarthritic effect in Lewis rat adjuvant-induced arthritis model synovial infiltrating cells restimulated with sonicated Mtb post isolation assessed as reduction in MCP1 production at 200 ug, ip starting from arthritis onset and continued uninterrupted until study end by cytokine multiplex assay; assay type: functional, organism-based; in short: as §3
Rattus norvegicus [21] = organism: Rattus norvegicus; test: Antiarthritic effect in IL-1beta-stimulatedspleen adherent cells isolated from Lewis rat adjuvant-induced arthritis model assessed as reduction in MCP1 production pre-incubated with compound for 30 mins before stimulation with IL-1beta for 48 hrs by multiplex assay; assay type: functional, tissue-based; settings: Spleen

## CC1=C(O)C(=O)C=C2C1=CC=C1[C@@]2(C)CC[C@@]2(C)[C@@H]3C[C@](C)(C(=O)O)CC[C@]3(C)CC[C@]12C [CELASTROL]
Rattus norvegicus [1]
  Activity: Toxic
Rattus norvegicus [2]
  Activity: Dose-dependent effect
Rattus norvegicus [3]
  Activity: inactive
Rattus norvegicus [4]
  Activity: Dose-dependent effect
Rattus norvegicus [5]
  Activity: Active
Rattus norvegicus [6]
  Activity: inactive
Rattus norvegicus [7]
  Activity: Active
Rattus norvegicus [8]
  Activity: inactive
Rattus norvegicus [9]
  Activity: Active
Rattus norvegicus [10]
  Activity: Dose-dependent effect
Rattus norvegicus [11]
  Activity: Active
Rattus norvegicus [12]
  Activity: Active
Rattus norvegicus [13]
  Activity: Active
Rattus norvegicus [14]
  Activity: Active
Rattus norvegicus [15]
  Activity: Dose-dependent effect
Rattus norvegicus [16]
  Activity: inactive
Rattus norvegicus [17]
  Activity: Active
Rattus norvegicus [18]
  Activity: inactive
Rattus norvegicus [19]
  Activity: Active
Rattus norvegicus [20]
  Activity: inactive
Rattus norvegicus [21]
  Activity: Dose-dependent effect
